Results from ChEMBL document CHEMBL1165881, “Synthesis and cytotoxicity evaluation of (tetrahydro-beta-carboline)-1,3,5-triazine hybrids as anticancer agents” (Eur J Med Chem, 2010).

Experiments:
[1] = Cytotoxicity against mouse NIH/3T3 cells after 72 hrs by MTT assay; format: cell-based, NIH3T3
How it was run: (§1)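 Seeded at 5000–10000 cells/well, incubated at 37 °C in CO2 with compounds at a range of concentrations, controls included, in triplicate wells. After 72 h, MTT solution (5 mg/mL) added; absorbance read at 540 nm. % cytotoxicity = 100 × [1 − (X/R1)] versus control absorbance; IC50 by nonlinear regression. Values are means of at least two independent experiments, three determinations each.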

DU-145 = assay: Cytotoxicity against human DU145 cells after 72 hrs by MTT assay; format: functional, cell-based; how it was run: as §1
KB = assay: Cytotoxicity against human KB cells after 72 hrs by MTT assay; format: functional, cell-based; how it was run: as §1
K562 = assay: Cytotoxicity against human K562 cells after 72 hrs by MTT assay; format: functional, cell-based; how it was run: as §1
MCF7 = assay: Cytotoxicity against human MCF7 cells after 72 hrs by MTT assay; format: functional, cell-based; how it was run: as §1
PA-1 = assay: Cytotoxicity against human PA1 cells after 72 hrs by MTT assay; format: functional, cell-based; how it was run: as §1
MIA PaCa-2 = assay: Cytotoxicity against human MIAPaCa2 cells after 72 hrs by MTT assay; format: functional, cell-based; how it was run: as §1
SW-620 = assay: Cytotoxicity against human SW620 cells after 72 hrs by MTT assay; format: functional, cell-based; how it was run: as §1
A549 = assay: Cytotoxicity against human […] cells after 72 hrs by MTT assay; format: functional, cell-based; how it was run: as §1
[2] = Mus musculus, NIH3T3, 72 h, read-out: IC50
[3] = Homo sapiens, K562, 72 h, read-out: IC50
[4] = Homo sapiens, PA-1, 72 h, read-out: IC50
[5] = Homo sapiens, MIA PaCa-2, 72 h, read-out: IC50
[6] = Homo sapiens, SW-620, 72 h, read-out: IC50
[7] = Homo sapiens, DU-145, 72 h, read-out: IC50
[8] = Homo sapiens, MCF7, 72 h, read-out: IC50
[9] = Homo sapiens, A549, 72 h, read-out: IC50

In the case of COC(=O)[C@H]1Cc2c([nH]c3ccccc23)[C@H](c2ccc(Cl)cc2)N1c1nc(N2CCN(C)CC2)nc(N2CCN(C)CC2)n1 (racemic), the IC50 [1, 2] is reported as 2220 nM, the IC50 (DU-145; du-145) is reported as “Not Active” and the IC50 (KB; Homo sapiens, KB, 72 h) is reported as 1980 nM. The IC50 (K562; [3]) was 5.01 µM, the IC50 (MCF7; mcf7) was “Not Active” and the IC50 (PA-1; [4]) was 6390 nM. It also gave an IC50 (MIA PaCa-2; [5]) of 7.12 µM and an IC50 (SW-620; [6]) of 2730 nM.
With COC(=O)[C@@H]1Cc2c([nH]c3ccccc23)[C@H](c2ccc(OC)cc2)N1c1nc(N2CCN(C)CC2)nc(N2CCN(C)CC2)n1 (racemic) the IC50 [1, 2] was 2330 nM, the IC50 (DU-145; [7]) was 5.35 µM and the IC50 (A549; a549, read-out: IC50) was 6300 nM. The IC50 (KB; kb) was 1460 nM, the IC50 (K562; [3]) was 7.13 µM and the IC50 (MCF7; [8]) was 6.06 µM. For the same compound, the IC50 (PA-1; [4]) was 2720 nM, the IC50 (MIA PaCa-2; mia paca-2, read-out: IC50) was 7.37 µM and the IC50 (SW-620; sw-620, read-out: IC50) was 3320 nM.
Compound COC(=O)[C@@H]1Cc2c([nH]c3ccccc23)[C@H](c2ccc(C(C)C)cc2)N1c1nc(N2CCN(C)CC2)nc(N2CCN(C)CC2)n1 has an IC50 [1, 2] of 1170 nM, an IC50 (DU-145; [7]) of 2.87 µM and an IC50 (A549; [9]) of 1760 nM. It also gave an IC50 (KB; Homo sapiens, KB, 72 h) of 6880 nM, an IC50 (K562; [3]) of 6.43 µM and an IC50 (MCF7; [8]) of 5.93 µM. The IC50 (PA-1; [4]) was 270 nM, the IC50 (MIA PaCa-2; [5]) was 1.81 µM and the IC50 (SW-620; [6]) was 1930 nM.
In the case of CCN1CCN(c2nc(N3CCN(CC)CC3)nc(N3[C@H](c4ccc(OC)cc4)c4[nH]c5ccccc5c4C[C@H]3C(=O)OC)n2)CC1, the IC50 [1, 2] is reported as 1860 nM, the IC50 (DU-145; [7]) is reported as 1.67 µM and the IC50 (A549; [9]) is reported as 1610 nM. The IC50 (KB; Homo sapiens, KB, 72 h) was 1220 nM, the IC50 (MCF7; [8]) was 1.34 µM and the IC50 (PA-1; pa-1) was “Not Active”. For the same compound, the IC50 (SW-620; sw-620) was “Not Active”.
Work on COC(=O)[C@H]1Cc2c([nH]c3ccccc23)[C@H](c2ccc(C)cc2)N1c1nc(N2CCN(C)CC2)nc(N2CCN(C)CC2)n1 yielded an IC50 [1, 2] of 2160 nM, an IC50 (DU-145; [7]) of 2.14 µM and an IC50 (A549; [9]) of 2340 nM. For the same compound, the IC50 (KB; Homo sapiens, KB, 72 h) was 1860 nM, the IC50 (K562; [3]) was 3.22 µM and the IC50 (MCF7; [8]) was 5.89 µM. For the same compound, the IC50 (PA-1; [4]) was 6910 nM, the IC50 (MIA PaCa-2; [5]) was 7 µM and the IC50 (SW-620; [6]) was 2650 nM.
COC(=O)[C@H]1Cc2c([nH]c3ccccc23)[C@@H](c2ccccc2)N1c1nc(N2CCN(C)CC2)nc(N2CCN(C)CC2)n1 gave an IC50 [1, 2] of 11400 nM, an IC50 (DU-145; [7]) of 7.76 µM and an IC50 (A549; [9]) of 8620 nM. The IC50 (KB; Homo sapiens, KB, 72 h) was 1830 nM, the IC50 (K562; [3]) was 6.45 µM and the IC50 (MCF7; [8]) was 8.28 µM. For the same compound, the IC50 (PA-1; [4]) was 1790 nM, the IC50 (MIA PaCa-2; [5]) was 5.88 µM and the IC50 (SW-620; [6]) was 3240 nM.
With COC(=O)[C@@H]1Cc2c([nH]c3ccccc23)[C@H](c2ccc(OC)cc2)N1c1nc(N2CCN(C)CC2)nc(N2CCN(C)CC2)n1 the IC50 ([1]; nih3t3, read-out: IC50) was 1620 nM, the IC50 (DU-145; du-145, read-out: IC50) was 10.3 µM and the IC50 (A549; a549, read-out: IC50) was 3130 nM. For the same compound, the IC50 (KB; kb) was 7540 nM, the IC50 (K562; k562, read-out: IC50) was 4.83 µM and the IC50 (MCF7; mcf7, read-out: IC50) was 9 µM. For the same compound, the IC50 (PA-1; pa-1, read-out: IC50) was 2770 nM, the IC50 (MIA PaCa-2; mia paca-2, read-out: IC50) was 3.62 µM and the IC50 (SW-620; sw-620, read-out: IC50) was 1190 nM.
For CCCNc1nc(NCCC)nc(N2[C@@H](c3ccc(OC)cc3)c3[nH]c4ccccc4c3C[C@@H]2C(=O)OC)n1 (racemic), the IC50 ([1]; nih3t3) was “Not Active”, the IC50 (DU-145; du-145) was “Not Active” and the IC50 (A549; a549) was “Not Active”. The IC50 (KB; Homo sapiens, KB, 72 h) was 122 nM, the IC50 (K562; k562) was “Not Active” and the IC50 (MCF7; mcf7) was “Not Active”. For the same compound, the IC50 (PA-1; pa-1) was “Not Active”, the IC50 (MIA PaCa-2; mia paca-2) was “Not Active” and the IC50 (SW-620; sw-620) was “Not Active”.
CCCN1CCN(c2nc(N3CCN(CCC)CC3)nc(N3[C@H](c4ccc(OC)cc4)c4[nH]c5ccccc5c4C[C@H]3C(=O)OC)n2)CC1 gave an IC50 [1, 2] of 2240 nM, an IC50 (DU-145; [7]) of 7.11 µM and an IC50 (A549; [9]) of 1670 nM. For the same compound, the IC50 (KB; Homo sapiens, KB, 72 h) was 3540 nM, the IC50 (MCF7; [8]) was 2.07 µM and the IC50 (PA-1; pa-1) was “Not Active”. For the same compound, the IC50 (SW-620; sw-620) was “Not Active”.
